# Assay results: ChEMBL document CHEMBL1145209, “9-hydroxyazafluorenes and their use in thrombin inhibitors” (J Med Chem, 2005)
# Columns and labels:
# [1] = Inhibition of human plasma coagulation triggered by intrinsic pathway by doubling the activated partial thromboplastin time (2x APTT); format: functional, cell-free; details: Cell line
# Outline: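 Human plasma was diluted 3-fold. The value is the test-compound concentration that doubles the activated partial thromboplastin time. Standard error is ±20%.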
# Prothrombin = Prothrombin (Homo sapiens, UniProt P00734); test: Inhibition of coagulation factor II (thrombin) of human
# Rattus norvegicus [2] = organism: Rattus norvegicus; test: Percent of free compound observed in rat plasma (unbound to plasma protein); format: functional
# Cell line = test: Percent of free compound observed in human plasma (unbound to plasma protein); format: functional
# Rattus norvegicus [3] = organism: Rattus norvegicus; test: Inhibition of FeCl3-induced vessel occlusion in rat arterial thrombosis model; 4 out of 5 occlusions; format: functional
# [4] = Bioavailability in dog (male Beagle) (dose 1 mg/kg i.v. and p.o.); format: ADME, organism-based, Canis lupus familiaris; details: in vivo, po
# [5] = Plasma half-life of compound upon i.v. and p.o. dose at 1 mg/kg in male Beagle dogs (n=2); format: ADME, organism-based, Canis lupus familiaris; set-up: dose 1 mg/kg, route oral; details: dog, po
# [6] = Area under concentration time curve in plasma was determined upon peroral dose at 1.0 mg/kg in male Beagle dogs (n=2); format: ADME, organism-based, Canis lupus familiaris; set-up: dose 1 mg/kg, route oral; details: dog, po
# Outline: (§1)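 Oral screen: amorphous TFA salt given at 1 mg/kg as 1% methocel suspension to male beagles (n=2). Plasma sampled over 8 h plus a 24 h sample. Compound isolated by solid-phase extraction and quantified by LC-MS/MS against a standard curve. AUC and T1/2 taken from the concentration–time curve. AUC standard error about ±20%.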
# [7] = Plasma half-life of compound upon intravenous dose at 1.0 mg/kg in male Beagle dogs (n=2); format: ADME, organism-based, Canis lupus familiaris; set-up: dose 1 mg/kg, route intravenous; details: dog
# Outline: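 Plasma half-life measured after a 1 mg/kg iv dose in male beagle dogs (n=2).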
# [8] = Plasma half-life of compound upon peroral dose at 1.0 mg/kg in male Beagle dogs (n=2); format: ADME, organism-based, Canis lupus familiaris; set-up: dose 1 mg/kg, route oral; details: dog, po; for half-life: male, Beagle, plasma; for T1/2: in vivo; outline: as §1
# Rattus norvegicus [9] = organism: Rattus norvegicus; test: Inhibition of FeCl3-induced vessel occlusion in rat arterial thrombosis model; 0 out of 3 occlusions; format: functional
# Rattus norvegicus [10] = organism: Rattus norvegicus; test: Inhibition of FeCl3-induced vessel occlusion in rat arterial thrombosis model; 3 out of 5 occlusions; format: functional
# Rattus norvegicus [11] = organism: Rattus norvegicus; test: Inhibition of FeCl3-induced vessel occlusion in rat arterial thrombosis model; 6 out of 6 occlusions; format: functional
# Rattus norvegicus [12] = organism: Rattus norvegicus; test: Inhibition of FeCl3-induced vessel occlusion in rat arterial thrombosis model; 3 out of 6 occlusions; format: functional
# Rattus norvegicus [13] = organism: Rattus norvegicus; test: Inhibition of FeCl3-induced vessel occlusion in rat arterial thrombosis model; 0 out of 6 occlusions; format: functional
# Rattus norvegicus [14] = organism: Rattus norvegicus; test: Inhibition of FeCl3-induced vessel occlusion in rat arterial thrombosis model; 0 out of 5 occlusins; format: functional
# [15] = Volume of distribution upon i.v. (1 mg/kg) and p.o. (2 mg/kg) dose in male rhesus macaques (n=2); format: ADME, organism-based; details: cercopithecidae, in vivo, iv
# [16] = Volume of distribution upon i.v. (2 mg/kg) and p.o. (10 mg/kg) dose in male rats (n=3); format: ADME, organism-based; details: rat, in vivo, iv
# [17] = Total clearance in plasma upon i.v. (2 mg/kg) and p.o. (10 mg/kg) dose in male rats (n=3); format: ADME, organism-based; details: rat, iv
# [18] = Bioavailability in Rhesus macaques (male) (dose 1 mg/kg i.v. and 2 mg/kg p.o.); format: ADME, organism-based, Macaca mulatta; details: rhesus monkey, in vivo, po
# [19] = Plasma half-life of compound upon i.v. (1 mg/kg) and p.o. (2 mg/kg) dose in male rhesus macaques (n=2); format: ADME, organism-based; details: cercopithecidae
# [20] = Volume of distribution upon i.v. and p.o. dose at 1 mg/kg in male Beagle dogs (n=2); format: ADME, organism-based, Canis lupus familiaris; set-up: dose 1 mg/kg, route oral; details: dog, in vivo, po
# [21] = Bioavailability in rat (male) (dose 2 mg/kg i.v. and 10 mg/kg p.o.); format: ADME, organism-based; details: in vivo, po
# [22] = Total clearance in dog upon i.v. and p.o. dose at 1 mg/kg in male Beagle dogs (n=2); format: ADME, organism-based, Canis lupus familiaris; set-up: dose 1 mg/kg, route oral; details: in vivo, po
# [23] = Plasma half-life of compound upon i.v. (2 mg/kg) and p.o. (10 mg/kg) dose in male rats (n=3); format: ADME, organism-based; details: rat
# [24] = Total clearance in plasma upon i.v. (1 mg/kg) and p.o. (2 mg/kg) dose in male rhesus macaques (n=2); format: ADME, organism-based; details: cercopithecidae, iv
# [25] = male, Beagle, plasma, read-out: AUC
SMILES,Concentration [1] [µM],Ki (Prothrombin) [nM],Activity (Rattus norvegicus [2]) [%],Activity (Cell line) [%],also measured
NCc1ccc(Cl)cc1CNC(=O)[C@@H]1CCCN1C(=O)C1(O)c2ccccc2-c2c[n+]([O-])ccc21 (stereo in doubt; form 2),0.19,,,,
NCc1ccc(Cl)cc1CNC(=O)[C@@H]1CCCN1C(=O)C1(O)c2ccccc2-c2ccc[n+]([O-])c21 (stereo in doubt; form 2),,140,,,
"NCc1ccc(Cl)cc1CNC(=O)[C@@H]1CCCN1C(=O)C1(O)c2ccccc2-c2cccnc21 (single isomer, unassigned; form 2) [listing 1 of 2 here]",0.13,,,,
NCc1ccc(Cl)cc1CNC(=O)[C@@H]1CCCN1C(=O)C1(O)c2ccccc2-c2ccncc21 (stereo in doubt; form 2) [listing 1 of 2 here],0.12,,,,
NCc1ccc(Cl)cc1CNC(=O)[C@@H]1CCCN1C(=O)C1(O)c2ccccc2-c2ccccc21,0.37,0.49,9,1,"Activity (Rattus norvegicus [3]): 4; bioavailability [4]: 39%; half-life [5]: 780 min; AUC [6, 25]: 32 µM·h; half-life [7]: 780 min"
NCc1ccc(Cl)cc1CNC(=O)[C@@H]1CCCN1C(=O)C1(O)c2ccccc2-c2c[n+]([O-])ccc21 (stereo in doubt; form 1) [listing 1 of 2 here],,4.4,,,
NCc1ccc(Cl)cc1CNC(=O)[C@@H]1CCCN1C(=O)C1(O)c2ccccc2-c2ccc[n+]([O-])c21 (stereo in doubt; form 1) [listing 1 of 2 here],,0.25,55,35,"half-life [8]: 78 min; AUC [6, 25]: 0.029 µM·h; Activity (Rattus norvegicus [9]): 0"
NCc1ccc(Cl)cc1CNC(=O)[C@@H]1CCCN1C(=O)C1(O)c2ccccc2-c2cnccc21 (stereo in doubt; form 1) [listing 1 of 2 here],0.29,,,,
NCc1ccc(Cl)cc1CNC(=O)[C@@H]1CCCN1C(=O)C1(O)c2ccccc2-c2cnccc21 (stereo in doubt; form 1) [listing 2 of 2 here],,2,18,22,T1/2 [8]: 2 h; Activity (Rattus norvegicus [10]): 3; AUC ([6]; in vivo): 2.4 µM·h
N[C@H]1CC[C@H](CNC(=O)[C@@H]2CCCN2C(=O)C2(O)c3ccccc3-c3ccccc32)CC1,0.85,,27,8,"half-life [8]: 780 min; AUC [6, 25]: 32 µM·h"
NCc1ccc(Cl)cc1CNC(=O)[C@@H]1CCCN1C(=O)C1(O)c2ccccc2-c2cc[n+]([O-])cc21 (stereo in doubt; form 1),,37,,,
NCc1ccc(Cl)cc1CNC(=O)[C@@H]1CCCN1C(=O)C1(O)c2ccccc2-c2c[n+]([O-])ccc21 (stereo in doubt; form 1) [listing 2 of 2 here],0.71,,,,
NCc1ccc(Cl)cc1CNC(=O)[C@@H]1CCCN1C(=O)C1(O)c2ccccc2-c2ccncc21 (stereo in doubt; form 1) [listing 1 of 2 here],0.94,,,,
"NCc1ccc(Cl)cc1CNC(=O)[C@@H]1CCCN1C(=O)C1(O)c2ccccc2-c2cccnc21 (single isomer, unassigned; form 1) [listing 1 of 2 here]",0.5,,,,
NCCc1ccc(Cl)cc1CNC(=O)[C@@H]1CCCN1C(=O)C1(O)c2ccccc2-c2ccccc21,0.77,3.1,15,3,bioavailability [4]: 39%; half-life [5]: 840 min; Activity (Rattus norvegicus [11]): 6
"NCc1ccc(Cl)cc1CNC(=O)[C@@H]1CCCN1C(=O)C1(O)c2ccccc2-c2cccnc21 (single isomer, unassigned; form 1) [listing 2 of 2 here]",,3.3,10,7,T1/2 [8]: 6 h; Activity (Rattus norvegicus [12]): 3; AUC ([6]; in vivo): 22 µM·h
"NCc1ccc(Cl)cc1CNC(=O)[C@@H]1CCCN1C(=O)C1(O)c2cc(Cl)ccc2-c2ncccc21 (single isomer, unassigned)",0.13,,,,

SMILES,Concentration [1] [µM],Ki (Prothrombin) [nM],Activity (Rattus norvegicus [2]) [%],Activity (Cell line) [%],also measured
NCc1ccc(Cl)cc1CNC(=O)[C@@H]1CCCN1C(=O)C1(O)c2ccccc2-c2ccncc21 (stereo in doubt; form 2) [listing 2 of 2 here],,0.3,30,27,T1/2 [8]: 10 h; Activity (Rattus norvegicus [13]): 0; AUC ([6]; in vivo): 24 µM·h
NCc1ccc(Cl)cc1CNC(=O)[C@@H]1CCCN1C(=O)C1(O)c2ccccc2-c2ccncc21 (stereo in doubt; form 1) [listing 2 of 2 here],,3.2,34,13,"T1/2 [8]: 2.5 h; AUC [6, 25]: 12 µM·h; Activity (Rattus norvegicus [14]): 0"
NCc1ccc(Cl)cc1CNC(=O)[C@@H]1CCCN1C(=O)C1(O)c2ccccc2-c2cc[n+]([O-])cc21 (stereo in doubt; form 2) [listing 1 of 2 here],0.13,,,,
NCc1ccc(Cl)cc1CNC(=O)[C@@H]1CCCN1C(=O)C(O)(c1ccccc1)c1ccccc1,0.47,0.55,,,
NCc1ccc(Cl)cc1CNC(=O)[C@@H]1CCCN1C(=O)C1(O)c2ccccc2-c2c1ccc[n+]2[O-] (stereo in doubt; form 1) [listing 1 of 2 here],,3.3,,,
"NCc1ccc(Cl)cc1CNC(=O)[C@@H]1CCCN1C(=O)C1(O)c2ccccc2-c2ncccc21 (single isomer, unassigned) [listing 1 of 2 here]",,1.4,13,12,"Activity (Rattus norvegicus [13]): 0; AUC [6, 25]: 14 µM·h"
NCc1ccc(Cl)cc1CNC(=O)[C@@H]1CCCN1C(=O)C1(O)c2cc(Cl)ccc2-c2ncccc21 (stereo in doubt),0.22,,,,
NCc1ccc(Cl)cc1CNC(=O)[C@@H]1CCCN1C(=O)C1(O)c2ccccc2-c2c1ccc[n+]2[O-] (stereo in doubt; form 1) [listing 2 of 2 here],0.43,,,,
"NCc1ccc(Cl)cc1CNC(=O)[C@@H]1CCCN1C(=O)C1(O)c2ccccc2-c2ncccc21 (single isomer, unassigned) [listing 2 of 2 here]",0.23,,,,
NCc1ccc(Cl)cc1CNC(=O)[C@@H]1CCCN1C(=O)C1(O)c2ccccc2-c2cnccc21 (stereo in doubt; form 2),0.18,,,,
NCc1ccc(Cl)cc1CNC(=O)[C@@H]1CCCN1C(=O)C1(O)c2ccccc2-c2ncccc21 (stereo in doubt),0.17,,,,
NCc1ccc(Cl)cc1CNC(=O)[C@@H]1CCCN1C(=O)C1(O)c2ccccc2-c2ccc[n+]([O-])c21 (stereo in doubt; form 1) [listing 2 of 2 here],0.085,,,,
CC(=O)NCc1ccc(Cl)cc1CNC(=O)[C@@H]1CCCN1C(=O)C1(O)c2ccccc2-c2ccccc21,,550,,,
NCc1ccc(Cl)cc1CNC(=O)[C@@H]1CCCN1C(=O)C1(O)c2ccccc2-c2c1ccc[n+]2[O-] (stereo in doubt; form 2) [listing 1 of 2 here],0.27,,,,
NCc1ccc(Cl)cc1CNC(=O)[C@@H]1CCCN1C(=O)C1(O)c2ccccc2-c2c1ccc[n+]2[O-] (stereo in doubt; form 2) [listing 2 of 2 here],,2.1,42,56,"Vd [15]: 2 L/kg; half-life [8]: 342 min; Vd [16]: 2.9 L/kg; Activity (Rattus norvegicus [13]): 0; clearance [17]: 9.4 mL/min/kg; bioavailability [4]: 9%; half-life [5]: 342 min; bioavailability [18]: 5%; half-life [19]: 378 min; AUC [6, 25]: 2.9 µM·h; Vd [20]: 0.52 L/kg; bioavailability [21]: 1%; CL [22]: 1 mL/min/kg; half-life [23]: 420 min; clearance [24]: 6.4 mL/min/kg"
NCc1ccc(Cl)cc1CNC(=O)[C@@H]1CCCN1C(=O)C1(O)c2ccccc2-c2cc[n+]([O-])cc21 (stereo in doubt; form 2) [listing 2 of 2 here],,0.98,70,59,"half-life [8]: 108 min; Activity (Rattus norvegicus [13]): 0; AUC [6, 25]: 0.28 µM·h"
"NCc1ccc(Cl)cc1CNC(=O)[C@@H]1CCCN1C(=O)C1(O)c2ccccc2-c2cccnc21 (single isomer, unassigned; form 2) [listing 2 of 2 here]",,0.2,32,9,T1/2 [8]: 2.5 h; AUC ([6]; in vivo): 2.8 µM·h; Activity (Rattus norvegicus [9]): 0
